Measured values reported in ChEMBL document CHEMBL2169868, “Flavone-based novel antidiabetic and antidyslipidemic agents” (J Med Chem, 2012).
Calls of active or inactive are those of the source. The rule behind the calls is not given here.

Assays:
Mus musculus [1] = assay: Antidyslipidemic activity in diabetic C57BL/KsJ db/db mouse model assessed as reduction in plasma triglyceride level at 25 mg/kg, po qd for 10 days; type: functional; parameters: scale not given: the % may be the effect or the level left
Procedure, shortened: (§1)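 db/db mice (blood glucose 200−350, TG 170−250, cholesterol 170−250, HDL-C 32−40 mg/dL) dosed orally at 25 mg/kg daily for 10 days; retro-orbital blood taken on day 11 for plasma TG, cholesterol and HDL-C (and HDL-C/CHOL ratio); mean % change versus vehicle control, 5 mice per group; Student t test.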

Rattus norvegicus [2] = assay: AUC in Sprague-Dawley rat at 10 mg/kg, iv by LC-MS/MS method; conditions: in vivo
[3] = Oral bioavailability in Sprague-Dawley rat at 40 mg/kg by LC-MS/MS method; type: ADME, organism-based; conditions: in vivo
Procedure, shortened: (§2)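 Male Sprague−Dawley rats fasted 10−12 h, then given a single 40 mg/kg oral gavage as an aqueous 0.5% methyl cellulose suspension. Blood drawn from 0.25 to 120 h. Plasma spun at 2000g for 10 min at 4 °C and stored at −60 °C. LC-MS/MS, linear range 0.78−400 ng/mL.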

[4] = Elimination half life in Sprague-Dawley rat at 40 mg/kg, po by LC-MS/MS method; type: ADME, organism-based; parameters: dose 40 mg/kg, route oral; conditions: in vivo, read-out: beta t1/2 (converted); procedure, shortened: as §2
[5] = Cmax in Sprague-Dawley rat at 10 mg/kg, iv by LC-MS/MS method; type: ADME, organism-based; parameters: dose 10 mg/kg, route intravenous; conditions: in vivo
Procedure, shortened: (§3)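 Male Sprague−Dawley rats, 225 ± 25 g. Single tail-vein dose of 10 mg/kg in DMF/PG/water (5:4:1), 0.2 μ filtered. Blood drawn from 0.08 to 48 h. Plasma spun at 2000g for 10 min at 4 °C and kept at −60 °C. LC-MS/MS with linear range 0.78−400 ng/mL; noncompartmental parameters.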

Syrian golden hamster [6] = assay: Antidyslipidemic activity in high fructose and high-fat diet fed dyslipidemic Syrian golden hamster model assessed as reduction in cholesterol level at 25 mg/kg/day for 7 days; type: functional, Mesocricetus auratus; parameters: scale not given: the % may be the effect or the level left
Syrian golden hamster [7] = assay: Antidyslipidemic activity in high fructose and high-fat diet fed dyslipidemic Syrian golden hamster model assessed as increase in HDL-cholesterol level at 25 mg/kg/day for 7 days; type: functional, Mesocricetus auratus
Syrian golden hamster [8] = assay: Antidyslipidemic activity in high fructose and high-fat diet fed dyslipidemic Syrian golden hamster model assessed as reduction in body weight at 25 mg/kg/day for 7 days; type: functional, Mesocricetus auratus; parameters: scale not given: the % may be the effect or the level left
Procedure, shortened: (§4)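 Syrian golden hamsters fed high-fructose high-fat diet; oral dosing in 1% gum acacia at 10, 30, 100 mg/kg (or 25 mg/kg) for 7 days, sham control given vehicle; plasma TG, cholesterol, LDL-C, HDL-C, glycerol and NEFA (kits), lipoprotein lipase activity and body weight; % change versus HFD control, six hamsters per group.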

Rattus norvegicus [9] = assay: Volume of distribution in Sprague-Dawley rat at 40 mg/kg, po by LC-MS/MS method; type: ADME, organism-based; parameters: dose 40 mg/kg, route oral; conditions: in vivo; procedure, shortened: as §2
Syrian golden hamster [10] = assay: Antidyslipidemic activity in high fructose and high-fat diet fed dyslipidemic Syrian golden hamster model assessed as reduction in LDL-cholesterol level at 100 mg/kg/day for 7 days; type: functional, Mesocricetus auratus; parameters: scale not given: the % may be the effect or the level left; procedure, shortened: as §4
Mus musculus [11] = assay: Antidyslipidemic activity in diabetic C57BL/KsJ db/db mouse model assessed as reduction in plasma cholesterol level at 25 mg/kg, po qd for 10 days; type: functional; parameters: scale not given: the % may be the effect or the level left; procedure, shortened: as §1
[12] = Elimination half life in Sprague-Dawley rat at 10 mg/kg, iv by LC-MS/MS method; type: ADME, organism-based; parameters: dose 10 mg/kg, route intravenous; conditions: in vivo, read-out: beta t1/2 (converted); procedure, shortened: as §3
[13] = Plasma clearance in Sprague-Dawley rat at 40 mg/kg, po by LC-MS/MS method; type: ADME, organism-based; parameters: dose 40 mg/kg, route oral; procedure, shortened: as §2
Syrian golden hamster [14] = assay: Antidyslipidemic activity in high fructose and high-fat diet fed dyslipidemic Syrian golden hamster model assessed as reduction in triglyceride level at 25 mg/kg/day for 7 days; type: functional, Mesocricetus auratus; parameters: scale not given: the % may be the effect or the level left
Procedure, shortened: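 HFD-fed Syrian golden hamsters, six per group, fed a high-fructose diet. Oral dosing in 1% gum acacia for 7 days. Sham group received vehicle. Plasma TG was measured and body weight tracked. Results given as % change versus HFD control.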

[15] = Volume of distribution in Sprague-Dawley rat at 10 mg/kg, iv by LC-MS/MS method; type: ADME, organism-based; parameters: dose 10 mg/kg, route intravenous; conditions: in vivo; procedure, shortened: as §3
Syrian golden hamster [16] = assay: Antidyslipidemic activity in high fructose and high-fat diet fed dyslipidemic Syrian golden hamster model assessed as increase in HDL-cholesterol level at 100 mg/kg/day for 7 days; type: functional, Mesocricetus auratus
Rattus norvegicus [17] = assay: Antihyperlipidemic activity in Triton-induced dyslipidemic Wistar rat model assessed as reduction in triglyceride level at 100 mg/kg, po; type: functional; parameters: scale not given: the % may be the effect or the level left
Procedure, shortened: (§5)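 Male Wistar rats, 8−10 weeks, about 160 g, fed normal pellet diet. Triton X-100 given at 400 mg/kg ip; compound given orally in 1% gum acacia. Retro-orbital blood taken 18 h after Triton and serum separated at 1500g for 10 min. TG and cholesterol measured by kit. Mean % change versus dyslipidemic control, 5 animals.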

Mus musculus [18] = assay: Antihyperglycemic activity in diabetic C57BL/KsJ db/db mouse model assessed as reduction in plasma insulin level in hyperglycemia at 25 mg/kg, po qd for 10 days; type: functional; parameters: scale not given: the % may be the effect or the level left
Procedure, shortened: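 db/db mice dosed orally every day for 10 days. On day 11, retro-orbital blood was drawn and plasma insulin measured. Mean % change versus vehicle-treated control, 5 mice per group; Student t test.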

Syrian golden hamster [19] = assay: Antidyslipidemic activity in high fructose and high-fat diet fed dyslipidemic Syrian golden hamster model assessed as reduction in triglyceride level at 100 mg/kg/day for 7 days; type: functional, Mesocricetus auratus; parameters: scale not given: the % may be the effect or the level left; procedure, shortened: as §4
Mus musculus [20] = assay: Antidyslipidemic activity in diabetic C57BL/KsJ db/db mouse model assessed as increase in plasma HDL-C/cholesterol ratio at 25 mg/kg, po qd for 10 days; type: functional; procedure, shortened: as §1
Rattus norvegicus [21] = assay: Antihyperlipidemic activity in Triton-induced dyslipidemic Wistar rat model assessed as reduction in phospholipid level at 100 mg/kg, po; type: functional; parameters: scale not given: the % may be the effect or the level left; procedure, shortened: as §5
[22] = Tmax in Sprague-Dawley rat at 40 mg/kg, po by LC-MS/MS method; type: ADME, organism-based; parameters: dose 40 mg/kg, route oral; conditions: in vivo; procedure, shortened: as §2
Syrian golden hamster [23] = assay: Antidyslipidemic activity in high fructose and high-fat diet fed dyslipidemic Syrian golden hamster model assessed as reduction in body weight at 100 mg/kg/day for 7 days; type: functional, organism-based; conditions: Mesocricetus auratus; procedure, shortened: as §4
Syrian golden hamster [24] = assay: Antidyslipidemic activity in high fructose and high-fat diet fed dyslipidemic Syrian golden hamster model assessed as reduction in LDL-cholesterol level at 25 mg/kg/day for 7 days; type: functional, Mesocricetus auratus; parameters: scale not given: the % may be the effect or the level left; procedure, shortened: as §4
Syrian golden hamster [25] = assay: Antidyslipidemic activity in high fructose and high-fat diet fed dyslipidemic Syrian golden hamster model assessed as reduction in cholesterol level at 100 mg/kg/day for 7 days; type: functional, Mesocricetus auratus; parameters: scale not given: the % may be the effect or the level left
[26] = Plasma clearance in Sprague-Dawley rat at 10 mg/kg, iv by LC-MS/MS method; type: ADME, organism-based; parameters: dose 10 mg/kg, route intravenous; procedure, shortened: as §3
[27] = Mean residence time in Sprague-Dawley rat at 40 mg/kg, po by LC-MS/MS method; type: ADME, organism-based; parameters: dose 40 mg/kg, route oral; conditions: in vivo; procedure, shortened: as §2
[28] = Cmax in Sprague-Dawley rat at 40 mg/kg, po by LC-MS/MS method; type: ADME, organism-based; parameters: dose 40 mg/kg, route oral; conditions: in vivo; procedure, shortened: as §2
[29] = Mean residence time in Sprague-Dawley rat at 10 mg/kg, iv by LC-MS/MS method; type: ADME, organism-based; parameters: dose 10 mg/kg, route intravenous; conditions: in vivo; procedure, shortened: as §3
Mus musculus [30] = assay: Antihyperglycemic activity in diabetic C57BL/KsJ db/db mouse model assessed as reduction in hyperglycemia at 25 mg/kg, po qd for 10 days; type: functional; parameters: scale not given: the % may be the effect or the level left
Procedure, shortened: (§6)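 db/db mice (C57BL/KsJ, 12−18 weeks, 40−50 g, glucose 200−350 mg/dL), housed at 23 ± 2.0 °C on a 12 h light cycle. Oral dosing daily for 10 days. Blood glucose checked each morning through day 9. Body weight recorded daily from day 1 to day 10. Mean % change versus vehicle, 5 mice per group; Student t test.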

Rattus norvegicus [31] = assay: Antihyperlipidemic activity in Triton-induced dyslipidemic Wistar rat model assessed as reduction in cholesterol level at 100 mg/kg, po; type: functional; parameters: scale not given: the % may be the effect or the level left; procedure, shortened: as §5
Mus musculus [32] = assay: Antidyslipidemic activity in diabetic C57BL/KsJ db/db mouse model assessed as increase in plasma HDL-cholesterol level at 25 mg/kg, po qd for 10 days; type: functional; procedure, shortened: as §1
Rattus norvegicus [33] = assay: AUC in Sprague-Dawley rat at 40 mg/kg, po by LC-MS/MS method; conditions: in vivo
Mus musculus [34] = assay: Antihyperglycemic activity in diabetic C57BL/KsJ db/db mouse model assessed as improvement in glucose tolerance in hyperglycemia at 25 mg/kg, po qd for 10 days; type: functional
Procedure, shortened: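 Male/female C57BL/KsJ db/db mice, 12−18 weeks, 40−50 g, selected for glucose 200−350 mg/dL. Oral dosing daily for 10 days. OGTT on day 10 after an overnight fast: compound at −30 min, then 3 g/kg oral glucose at 0 min. Glucose read at 30, 60, 90 and 120 min. AUC taken versus vehicle, 5 mice per group.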

Mus musculus [35] = assay: Reduction in body weight in diabetic C57BL/KsJ db/db mouse model in hyperglycemia at 25 mg/kg, po qd for 10 days relative to untreated control; type: functional; procedure, shortened: as §6

Compound `CC(C)(C)NCC(O)COc1ccc2c(=O)cc(-c3cc(OCc4ccccc4)cc(OCc4ccccc4)c3)oc2c1` (racemic) has an Activity (Mus musculus [1]) of 20.1%, an AUC (Rattus norvegicus [2]) of 2717.5 ng·h/mL and a bioavailability [3] of 29.5%. It also gave a half-life [4] of 19.6 h, a Cmax [5] of 998 ng/mL and an Activity (Syrian golden hamster [6]) of 15.3%. The Activity (Syrian golden hamster [7]) was 13.3%, the Activity (Syrian golden hamster [8]) was 8.89% and the Vd (Rattus norvegicus [9]) was 96.73 L/kg. It also gave an Activity (Syrian golden hamster [10]) of 61.9%, an Activity (Mus musculus [11]) of 22.3% and a half-life [12] of 16.3 h. It also gave a CL/F [13] of 57 mL/min/kg, an Activity (Syrian golden hamster [14]) of 22.2% and a Vd [15] of 69.4 L/kg. The Activity (Syrian golden hamster [16]) was 20%, the Activity (Rattus norvegicus [17]) was 9% and the Activity (Mus musculus [18]) was 30.6%. The Activity (Syrian golden hamster [19]) was 61.5%, the “Percent increase in HDL-C/cholesterol ratio vs vehicle” value (Mus musculus [20]) was 55.7 and the Activity (Rattus norvegicus [21]) was 18%. The Tmax [22] was 8 h, the Activity (Syrian golden hamster [23]) was “Active” and the Activity (Syrian golden hamster [24]) was 23.3%. The Activity (Syrian golden hamster [25]) was 22.9%, the clearance [26] was 60.8 mL/min/kg and the MRT [27] was 43.2 h. For the same compound, the Cmax [28] was 60.9 ng/mL, the MRT [29] was 22.8 h and the Activity (Mus musculus [30]) was 38.3%. The Activity (Rattus norvegicus [31]) was 21%, the Activity (Mus musculus [32]) was 20.9% and the AUC (Rattus norvegicus [33]) was 3469.28 ng·h/mL. For the same compound, the Activity (Mus musculus [34]) was 25.9% and the Activity (Mus musculus [35]) was “inactive”.
